According to ChEMBL document CHEMBL3585269, “Simple structural modifications confer cytotoxicity to allobetulin” (Bioorg Med Chem, 2015):
pEC50: −log10 of the molar value.

Tests used:
MCF7 = assay: Cytotoxicity against human MCF7 cells by SRB assay; format: functional, cell-based; conditions: for pEC50: Homo sapiens, MCF7, read-out: EC50; for EC50: mcf7
Procedure, shortened: (§1)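 Photometric sulforhodamine B (SRB) read-out after 96 h of compound treatment. EC50 values are averaged from three independent experiments, each run in triplicate, and reported with a 95% confidence interval. The assay has an upper cut-off.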

A549 = assay: Cytotoxicity against human A549 cells by SRB assay; format: functional, cell-based; conditions: for pEC50: Homo sapiens, A549, read-out: EC50; for EC50: a549; procedure, shortened: as §1
[1] = Cytotoxicity against human 518A2 cells by SRB assay; format: functional, cell-based; conditions: for pEC50: Homo sapiens, 518A2, read-out: EC50; for EC50: 518a2; procedure, shortened: as §1
A2780 = assay: Cytotoxicity against human A2780 cells by SRB assay; format: functional, cell-based; conditions: for pEC50: Homo sapiens, A2780, read-out: EC50; for EC50: a2780; procedure, shortened: as §1
8505C = assay: Cytotoxicity against human 8505C cells by SRB assay; format: functional, cell-based; conditions: for pEC50: Homo sapiens, 8505C, read-out: EC50; for EC50: 8505c; procedure, shortened: as §1
HT-29 = assay: Cytotoxicity against human HT-29 cells by SRB assay; format: functional, cell-based; conditions: for pEC50: Homo sapiens, HT-29, read-out: EC50; for EC50: ht-29; procedure, shortened: as §1
[2] = Cytotoxicity against mouse NIH/3T3 cells by SRB assay; format: cell-based; conditions: NIH3T3

Structure (SMILES): C=CCOC(=O)C[C@]1(C)[C@H]2CC[C@@H]3[C@H]4[C@H]5OC[C@@]4(CCC5(C)C)CC[C@@]3(C)[C@]2(C)CC[C@H]1C(C)(C)C(=O)OCC=C
- pEC50 (MCF7): < 4.52
- pEC50 (A549): < 4.52
- pEC50 [1]: < 4.52
- pEC50 (A2780): 4.64
- pEC50 (8505C): < 4.52
- pEC50 (HT-29): 4.53

Structure (SMILES): CC1(C)CC[C@]23CC[C@]4(C)[C@H](CC[C@@H]5[C@@]6(C)CC/C(=N\O)C(C)(C)[C@@H]6CC[C@]54C)[C@H]2[C@H]1OC3
- EC50 (MCF7): ND(Insoluble)
- EC50 (A549): ND(Insoluble)
- EC50 [1]: ND(Insoluble)
- EC50 (A2780): ND(Insoluble)
- EC50 (8505C): ND(Insoluble)
- EC50 (HT-29): ND(Insoluble)

Structure (SMILES): C=C(C)[C@@H]1CC[C@]2(C)[C@H](CC[C@@H]3[C@H]4[C@H]5OC[C@@]4(CCC5(C)C)CC[C@]32C)[C@@]1(C)CCC(=O)OCC
- pEC50 (MCF7): < 4.52
- pEC50 (A549): < 4.52
- pEC50 [1]: < 4.52
- pEC50 (A2780): < 4.52
- pEC50 (8505C): < 4.52
- pEC50 (HT-29): < 4.52

Structure (SMILES): CCOC(=O)C[C@]1(C)[C@H]2CC[C@@H]3[C@H]4[C@H]5OC[C@@]4(CCC5(C)C)CC[C@@]3(C)[C@]2(C)CC[C@H]1C(C)(C)C(=O)OCC
- pEC50 (MCF7): 4.58
- pEC50 (A549): 5.23
- pEC50 [1]: 4.58
- pEC50 (A2780): 4.72
- pEC50 (8505C): 4.61
- pEC50 [2]: 4.60
- pEC50 (HT-29): 4.75

Structure (SMILES): C#CCOC(=O)CC[C@]1(C)[C@H]2CC[C@@H]3[C@H]4[C@H]5OC[C@@]4(CCC5(C)C)CC[C@@]3(C)[C@]2(C)CC[C@H]1C(=C)C
- pEC50 (MCF7): < 4.52
- pEC50 (A549): < 4.52
- pEC50 [1]: < 4.52
- pEC50 (A2780): < 4.52
- pEC50 (8505C): < 4.52
- pEC50 (HT-29): < 4.52

Structure (SMILES): C=C(C)[C@@H]1CC[C@]2(CO)CC[C@]3(C)[C@H](CC[C@@H]4[C@@]5(C)CC[C@H](O)C(C)(C)[C@@H]5CC[C@]43C)[C@@H]12 [BETULIN]
- pEC50 (MCF7): 4.61
- pEC50 (A549): 4.69
- pEC50 [1]: 4.54
- pEC50 (A2780): 4.53
- pEC50 (8505C): < 4.52
- pEC50 (HT-29): < 4.52

Structure (SMILES): C=C(C)[C@@H]1CC[C@]2(C)[C@H](CC[C@@H]3[C@H]4[C@H]5OC[C@@]4(CCC5(C)C)CC[C@]32C)[C@@]1(C)CCC(=O)OCc1ccccc1
- EC50 (MCF7): ND(Insoluble)
- EC50 (A549): ND(Insoluble)
- EC50 [1]: ND(Insoluble)
- EC50 (A2780): ND(Insoluble)
- EC50 (8505C): ND(Insoluble)
- EC50 (HT-29): ND(Insoluble)

Structure (SMILES): CCCCOC(=O)C[C@]1(C)[C@H]2CC[C@@H]3[C@H]4[C@H]5OC[C@@]4(CCC5(C)C)CC[C@@]3(C)[C@]2(C)CC[C@H]1C(C)(C)C(=O)OCCCC
- pEC50 (MCF7): < 4.52
- pEC50 (A549): < 4.52
- pEC50 [1]: < 4.52
- pEC50 (A2780): < 4.52
- pEC50 (8505C): < 4.52
- pEC50 (HT-29): < 4.52

Structure (SMILES): C#CCOC(=O)C[C@]1(C)[C@H]2CC[C@@H]3[C@H]4[C@H]5OC[C@@]4(CCC5(C)C)CC[C@@]3(C)[C@]2(C)CC[C@H]1C(C)(C)C(=O)OCC#C
- pEC50 (MCF7): 4.57
- pEC50 (A549): 4.68
- pEC50 [1]: 4.76
- pEC50 (A2780): 4.90
- pEC50 (8505C): 4.73
- pEC50 (HT-29): 4.80

Structure (SMILES): CC1(C)CC[C@]23CC[C@]4(C)[C@H](CC[C@@H]5[C@@](C)(CC(=O)O)[C@H](C(C)(C)C(=O)O)CC[C@]54C)[C@H]2[C@H]1OC3
- EC50 (MCF7): ND(Insoluble)
- EC50 (A549): ND(Insoluble)
- EC50 [1]: ND(Insoluble)
- EC50 (A2780): ND(Insoluble)
- EC50 (8505C): ND(Insoluble)
- EC50 (HT-29): ND(Insoluble)

Structure (SMILES): C=C(C)[C@@H]1CC[C@]2(C)[C@H](CC[C@@H]3[C@H]4[C@H]5OC[C@@]4(CCC5(C)C)CC[C@]32C)[C@@]1(C)CCC(=O)OCCCC
- pEC50 (MCF7): < 4.52
- pEC50 (A549): < 4.52
- pEC50 [1]: < 4.52
- pEC50 (A2780): < 4.52
- pEC50 (8505C): < 4.52
- pEC50 (HT-29): < 4.52

Structure (SMILES): COC(=O)C[C@]1(C)[C@H]2CC[C@@H]3[C@H]4[C@H]5OC[C@@]4(CCC5(C)C)CC[C@@]3(C)[C@]2(C)CC[C@H]1C(C)(C)C(=O)OC
- pEC50 (MCF7): 4.53
- pEC50 (A549): < 4.52
- pEC50 [1]: 4.53
- pEC50 (A2780): 4.74
- pEC50 (8505C): 4.57
- pEC50 (HT-29): 4.76

Structure (SMILES): C=CCOC(=O)CC[C@]1(C)[C@H]2CC[C@@H]3[C@H]4[C@H]5OC[C@@]4(CCC5(C)C)CC[C@@]3(C)[C@]2(C)CC[C@H]1C(=C)C
- pEC50 (MCF7): < 4.52
- pEC50 (A549): < 4.52
- pEC50 [1]: < 4.52
- pEC50 (A2780): < 4.52
- pEC50 (8505C): < 4.52
- pEC50 (HT-29): < 4.52

Structure (SMILES): C=C(C)[C@@H]1CC[C@]2(C)[C@H](CC[C@@H]3[C@H]4[C@H]5OC[C@@]4(CCC5(C)C)CC[C@]32C)[C@@]1(C)CCC(=O)OCCC
- pEC50 (MCF7): < 4.52
- pEC50 (A549): < 4.52
- pEC50 [1]: < 4.52
- pEC50 (A2780): < 4.52
- pEC50 (8505C): < 4.52
- pEC50 (HT-29): < 4.52

Structure (SMILES): C=C(C)[C@@H]1CC[C@]2(C)[C@H](CC[C@@H]3[C@H]4[C@H]5OC[C@@]4(CCC5(C)C)CC[C@]32C)[C@@]1(C)CCC#N
- pEC50 (MCF7): < 4.52
- pEC50 (A549): 4.67
- pEC50 [1]: 4.59
- pEC50 (A2780): < 4.52
- pEC50 (8505C): < 4.52
- pEC50 (HT-29): < 4.52

Structure (SMILES): CCCOC(=O)C[C@]1(C)[C@H]2CC[C@@H]3[C@H]4[C@H]5OC[C@@]4(CCC5(C)C)CC[C@@]3(C)[C@]2(C)CC[C@H]1C(C)(C)C(=O)OCCC
- pEC50 (MCF7): < 4.52
- pEC50 (A549): < 4.52
- pEC50 [1]: < 4.52
- pEC50 (A2780): 4.65
- pEC50 (8505C): < 4.52
- pEC50 (HT-29): 4.57

Structure (SMILES): C=C(C)[C@@H]1CC[C@]2(C)[C@H](CC[C@@H]3[C@H]4[C@H]5OC[C@@]4(CCC5(C)C)CC[C@]32C)[C@@]1(C)CCC(=O)O
- EC50 (MCF7): ND(Insoluble)
- EC50 (A549): ND(Insoluble)
- EC50 [1]: ND(Insoluble)
- EC50 (A2780): ND(Insoluble)
- EC50 (8505C): ND(Insoluble)
- EC50 (HT-29): ND(Insoluble)

Structure (SMILES): CC1(C)CC[C@]23CC[C@]4(C)[C@H](CC[C@@H]5[C@@]6(C)CC[C@H](O)C(C)(C)[C@@H]6CC[C@]54C)[C@H]2[C@H]1OC3 [ALLOBETULIN]
- pEC50 (MCF7): < 4.52
- pEC50 (A549): < 4.52
- pEC50 [1]: < 4.52
- pEC50 (A2780): < 4.52
- pEC50 (8505C): < 4.52
- pEC50 (HT-29): < 4.52

Structure (SMILES): CC1(C)CC[C@]23CC[C@]4(C)[C@H](CC[C@@H]5[C@@]6(C)CC[C@@H](N)C(C)(C)[C@@H]6CC[C@]54C)[C@H]2[C@H]1OC3
- pEC50 (MCF7): 4.82
- pEC50 (A549): 4.90
- pEC50 [1]: 4.99
- pEC50 (A2780): 4.89
- pEC50 (8505C): 4.81
- pEC50 [2]: 4.80
- pEC50 (HT-29): 5.17

Structure (SMILES): CC1(C)CC[C@]23CC[C@]4(C)[C@H](CC[C@@H]5[C@@]6(C)CCC(=O)OC(C)(C)[C@@H]6CC[C@]54C)[C@H]2[C@H]1OC3
- pEC50 (MCF7): < 4.52
- pEC50 (A549): < 4.52
- pEC50 [1]: < 4.52
- pEC50 (A2780): < 4.52
- pEC50 (8505C): < 4.52
- pEC50 (HT-29): < 4.52

Structure (SMILES): CC1(C)CC[C@]23CC[C@]4(C)[C@H](CC[C@@H]5[C@@](C)(CC(=O)OCc6ccccc6)[C@H](C(C)(C)C(=O)OCc6ccccc6)CC[C@]54C)[C@H]2[C@H]1OC3
- EC50 (MCF7): ND(Insoluble)
- EC50 (A549): ND(Insoluble)
- EC50 [1]: ND(Insoluble)
- EC50 (A2780): ND(Insoluble)
- EC50 (8505C): ND(Insoluble)
- EC50 (HT-29): ND(Insoluble)

Structure (SMILES): CC1(C)CC[C@]23CC[C@]4(C)[C@H](CC[C@@H]5[C@@]6(C)C=C(O)C(=O)C(C)(C)[C@@H]6CC[C@]54C)[C@H]2[C@H]1OC3
- pEC50 (MCF7): < 4.52
- pEC50 (A549): 4.63
- pEC50 [1]: < 4.52
- pEC50 (A2780): < 4.52
- pEC50 (8505C): < 4.52
- pEC50 (HT-29): < 4.52

Structure (SMILES): CC1(C)CC[C@]23CC[C@]4(C)[C@H](CC[C@@H]5[C@@]6(C)CC[C@H](N)C(C)(C)[C@@H]6CC[C@]54C)[C@H]2[C@H]1OC3
- pEC50 (MCF7): 4.98
- pEC50 (A549): 5.14
- pEC50 [1]: 5.27
- pEC50 (A2780): 5.18
- pEC50 (8505C): 5.11
- pEC50 [2]: 5.14
- pEC50 (HT-29): 5.21

Structure (SMILES): C=C(C)[C@@H]1CC[C@]2(C)[C@H](CC[C@@H]3[C@H]4[C@H]5OC[C@@]4(CCC5(C)C)CC[C@]32C)[C@@]1(C)CCC(=O)OC
- pEC50 (MCF7): < 4.52
- pEC50 (A549): < 4.52
- pEC50 [1]: < 4.52
- pEC50 (A2780): < 4.52
- pEC50 (8505C): < 4.52
- pEC50 (HT-29): < 4.52
